Experimental data as given in ChEMBL document CHEMBL1649436, “Antiviral activity of MK-4965, a novel nonnucleoside reverse transcriptase inhibitor” (Antimicrob Agents Chemother, 2009).

Experiments:
[1] = tested on: Plasma; experiment: Plasma protein binding in HIV1 infected patient; assay type: ADME, cell-free; conditions: human
[2] = tested on: Human immunodeficiency virus 1; experiment: Antiviral activity against HIV1 isolate R8 harboring reverse transcriptase K103N mutant infected in human MT4 cells assessed as inhibition of viral replication after 72 hrs in presence of 50% human serum; assay type: functional; conditions: Human immunodeficiency virus 1, isolate R8, MT4, 72 h
Procedure, shortened: (§1)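 Multiple-cycle assay: MT-4 cells (2.5 × 10^5) infected with R8-based virus at low MOI, no inhibitor, 24 h at 37°C, 5% CO2; washed, reseeded at 5 × 10^4 cells in RPMI 1640 with 10% FBS or 50% type AB human serum; threefold serial dilutions from 833 nM to 0.32 nM; 72 h; p24 in medium by AlphaScreen; EC95 = lowest concentration giving ≥95% p24 reduction versus untreated.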

[3] = tested on: Human immunodeficiency virus 1; experiment: Antiviral activity against HIV1 isolate R8 harboring reverse transcriptase K103N mutant infected in human MT4 cells assessed as inhibition of viral replication after 72 hrs in presence of 10% FBS; assay type: functional; conditions: Human immunodeficiency virus 1, isolate R8, MT4, 72 h; procedure, shortened: as §1
[4] = tested on: Human immunodeficiency virus 1; experiment: Antiviral activity against HIV1 isolate R8 harboring reverse transcriptase K103N and Y181C mutant infected in human MT4 cells assessed as inhibition of viral replication after 72 hrs in presence of 50% human serum; assay type: functional; conditions: Human immunodeficiency virus 1, isolate R8, MT4, 72 h; procedure, shortened: as §1
[5] = tested on: Human immunodeficiency virus 1; experiment: Antiviral activity against HIV1 isolate R8 harboring reverse transcriptase Y181C mutant infected in human MT4 cells assessed as inhibition of viral replication after 72 hrs in presence of 50% human serum; assay type: functional; conditions: Human immunodeficiency virus 1, isolate R8, MT4, 72 h; procedure, shortened: as §1
[6] = tested on: Human immunodeficiency virus 1; experiment: Antiviral activity against HIV1 isolate R8 harboring wild type reverse transcriptase infected in human MT4 cells assessed as inhibition of viral replication after 72 hrs in presence of 10% FBS; assay type: functional; conditions: Human immunodeficiency virus 1, isolate R8, MT4, 72 h; procedure, shortened: as §1
[7] = tested on: Human immunodeficiency virus 1; experiment: Antiviral activity against HIV1 isolate R8 harboring reverse transcriptase Y181C mutant infected in human MT4 cells assessed as inhibition of viral replication after 72 hrs in presence of 10% FBS; assay type: functional; conditions: Human immunodeficiency virus 1, isolate R8, MT4, 72 h; procedure, shortened: as §1
[8] = tested on: Human immunodeficiency virus 1; experiment: Antiviral activity against HIV1 isolate R8 harboring wild type reverse transcriptase infected in human MT4 cells assessed as inhibition of viral replication after 72 hrs in presence of 50% human serum; assay type: functional; conditions: Human immunodeficiency virus 1, isolate R8, MT4, 72 h; procedure, shortened: as §1
[9] = tested on: Plasma; experiment: Plasma protein binding in healthy human at 200 mg/kg; assay type: ADME, organism-based; parameters: dose 200 mg/kg; conditions: in vivo
[10] = tested on: Human immunodeficiency virus 1; experiment: Antiviral activity against HIV1 isolate R8 harboring reverse transcriptase K103N and Y181C mutant infected in human MT4 cells assessed as inhibition of viral replication after 72 hrs in presence of 10% FBS; assay type: functional; conditions: Human immunodeficiency virus 1, isolate R8, MT4, 72 h; procedure, shortened: as §1
[11] = tested on: Human immunodeficiency virus 1; experiment: Antiviral activity against HIV1 isolate R8 harboring reverse transcriptase F227C mutant relative to drug-sensitive HIV1 CNDO; assay type: functional
[12] = tested on: Human immunodeficiency virus 1; experiment: Ratio of EC95 for HIV1 isolate R8 harboring reverse transcriptase Y181C mutant in presence of 50% human serum to EC95 for HIV1 isolate R8 harboring wild type reverse transcriptase in presence of 50% human serum; assay type: functional
Procedure, shortened: (§2)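 Ratios of EC95 values from the MT-4 multiple-cycle assay: R8 variants infected 24 h at low MOI, then reseeded in RPMI 1640 with 10% FBS or 50% type AB human serum with threefold dilutions (833–0.32 nM) for 72 h; p24 by AlphaScreen; EC95 = lowest concentration cutting p24 ≥95% versus untreated controls.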

[13] = tested on: Human immunodeficiency virus 1; experiment: Antiviral activity against HIV1 isolate R8 harboring reverse transcriptase M230L mutant relative to drug-sensitive HIV1 CNDO; assay type: functional
[14] = tested on: Human immunodeficiency virus 1; experiment: Antiviral activity against HIV1 isolate R8 harboring reverse transcriptase Y181I mutant relative to drug-sensitive HIV1 CNDO; assay type: functional
[15] = tested on: Human immunodeficiency virus 1; experiment: Antiviral activity against HIV1 isolate R8 harboring reverse transcriptase Y181C and K103N mutant relative to drug-sensitive HIV1 CNDO; assay type: functional
[16] = tested on: Human immunodeficiency virus 1; experiment: Ratio of EC95 for HIV1 isolate R8 harboring reverse transcriptase K103N mutant in presence of 50% human serum to EC95 for HIV1 isolate R8 harboring wild type reverse transcriptase in presence of 50% human serum; assay type: functional; procedure, shortened: as §2
[17] = tested on: Human immunodeficiency virus 1; experiment: Antiviral activity against HIV1 isolate R8 harboring reverse transcriptase K101P mutant relative to drug-sensitive HIV1 CNDO; assay type: functional
[18] = tested on: Human immunodeficiency virus 1; experiment: Antiviral activity against HIV1 isolate R8 harboring reverse transcriptase L100I and K103N mutant relative to drug-sensitive HIV1 CNDO; assay type: functional
[19] = tested on: Human immunodeficiency virus 1; experiment: Ratio of EC95 for HIV1 isolate R8 harboring reverse transcriptase K103N and Y181C mutant in presence of 50% human serum to EC95 for HIV1 isolate R8 harboring wild type reverse transcriptase in presence of 50% human serum; assay type: functional; procedure, shortened: as §2

O=C1Nc2ccc(Cl)cc2[C@@](C#CC2CC2)(C(F)(F)F)O1 [EFAVIRENZ]
Activity [1]: > 99.5% | EC95 [2]: 1.73 µM | EC95 [3]: 0.245 µM | EC95 [4]: 3.39 µM | EC95 [5]: 0.089 µM | EC95 [6]: 3.8 nM | EC95 [7]: 0.0084 µM | EC95 [8]: 0.038 µM | Activity [9]: > 99.5% | EC95 [10]: 0.322 µM

Cc1cc(C#N)cc(C)c1Oc1nc(Nc2ccc(C#N)cc2)nc(N)c1Br [ETRAVIRINE]
fold change (FC) [11]: > 10 | fold change (FC) [12]: 7 | fold change (FC) [13]: > 10 | Activity [1]: > 99.5% | EC95 [2]: 0.043 µM | EC95 [3]: 0.006 µM | EC95 [4]: 0.542 µM | EC95 [5]: 0.266 µM | EC95 [6]: 4 nM | fold change (FC) [14]: > 10 | EC95 [7]: 0.026 µM | fold change (FC) [15]: > 10 | fold change (FC) [16]: 1.1 | fold change (FC) [17]: > 10 | fold change (FC) [18]: > 10 | fold change (FC) [19]: 14 | EC95 [8]: 0.038 µM | Activity [9]: > 99.5% | EC95 [10]: 0.056 µM
